Laboratory results taken from ChEMBL document CHEMBL1138841, “An orally bioavailable, functionally selective inverse agonist at the benzodiazepine site of GABAA alpha5 receptors with cognition enhancing properties” (J Med Chem, 2004).

Tests used:
[1] = target: GABA-A receptor; alpha-5/beta-3/gamma-2 (Homo sapiens) (UniProt P18507+P28472+P31644); assay: In vitro percent efficacy against human gamma-aminobutyric-acid A receptor alpha-5-beta-3-gamma-2 expressed in L(tk-) cells; type: cell-based
Procedure, shortened: (§1)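 Whole-cell patch clamp on mouse fibroblast L(tk-) cells stably expressing human αxβ3γ2 receptors. Efficacy is the maximum % modulation of current evoked by a submaximal (EC20) GABA concentration. Mean ± SEM from at least five individually fitted concentration–response curves per subtype.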

[2] = target: GABA-A receptor; alpha-3/beta-3/gamma-2 (Homo sapiens) (UniProt P18507+P28472+P34903); assay: In vitro percent efficacy against human gamma-aminobutyric-acid A receptor alpha-3-beta-3-gamma-2 expressed in L(tk-) cells; type: cell-based; procedure, shortened: as §1
[3] = target: GABA-A receptor; alpha-2/beta-3/gamma-2 (Homo sapiens) (UniProt P18507+P28472+P47869); assay: In vitro percent efficacy against human gamma-aminobutyric-acid A receptor alpha-2-beta-3-gamma-2 expressed in L(tk-) cells; type: cell-based; procedure, shortened: as §1
[4] = target: GABA-A receptor; alpha-1/beta-3/gamma-2 (Homo sapiens) (UniProt P14867+P18507+P28472); assay: In vitro percent efficacy against human gamma-aminobutyric-acid A receptor alpha-1-beta-3-gamma-2 expressed in L(tk-) cells; type: cell-based; procedure, shortened: as §1
[5] = target: T1, GABA-A receptor; alpha-5/beta-3/gamma-2 (Homo sapiens, UniProt P18507+P28472+P31644); assay: Displacement of [3H]-Ro- 15-1788 from human gamma-aminobutyric-acid GABA-A receptor alpha-5-beta-3-gamma-2 expressed in L(tk-) cells; type: cell-based
T1 sequence (P18507 whole entry): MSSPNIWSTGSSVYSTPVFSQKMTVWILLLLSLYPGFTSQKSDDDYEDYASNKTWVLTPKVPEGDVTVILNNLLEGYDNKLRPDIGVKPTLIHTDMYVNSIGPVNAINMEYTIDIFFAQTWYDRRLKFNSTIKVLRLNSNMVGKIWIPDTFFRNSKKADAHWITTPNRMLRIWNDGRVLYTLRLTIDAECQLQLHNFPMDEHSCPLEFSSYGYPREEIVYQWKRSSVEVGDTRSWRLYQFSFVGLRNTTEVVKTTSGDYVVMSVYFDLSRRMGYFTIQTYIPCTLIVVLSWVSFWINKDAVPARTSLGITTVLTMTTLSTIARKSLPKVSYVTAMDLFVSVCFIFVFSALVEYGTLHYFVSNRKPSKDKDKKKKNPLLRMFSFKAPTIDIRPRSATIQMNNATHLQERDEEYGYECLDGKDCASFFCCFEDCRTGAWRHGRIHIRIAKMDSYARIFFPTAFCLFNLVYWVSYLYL
T1 sequence (P28472 whole entry): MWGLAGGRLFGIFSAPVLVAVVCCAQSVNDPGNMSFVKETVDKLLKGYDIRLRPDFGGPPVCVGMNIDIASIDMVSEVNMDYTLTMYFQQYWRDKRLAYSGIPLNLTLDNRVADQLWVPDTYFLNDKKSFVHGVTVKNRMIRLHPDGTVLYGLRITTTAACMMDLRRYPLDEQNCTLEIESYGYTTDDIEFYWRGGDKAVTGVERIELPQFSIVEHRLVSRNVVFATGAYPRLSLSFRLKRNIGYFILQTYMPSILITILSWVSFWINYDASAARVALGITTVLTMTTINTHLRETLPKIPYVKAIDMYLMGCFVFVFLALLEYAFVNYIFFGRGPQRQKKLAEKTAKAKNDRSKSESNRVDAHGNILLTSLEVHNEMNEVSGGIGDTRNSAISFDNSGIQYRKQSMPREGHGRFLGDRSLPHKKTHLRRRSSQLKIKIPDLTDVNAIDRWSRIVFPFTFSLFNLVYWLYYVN
T1 sequence (P31644 whole entry): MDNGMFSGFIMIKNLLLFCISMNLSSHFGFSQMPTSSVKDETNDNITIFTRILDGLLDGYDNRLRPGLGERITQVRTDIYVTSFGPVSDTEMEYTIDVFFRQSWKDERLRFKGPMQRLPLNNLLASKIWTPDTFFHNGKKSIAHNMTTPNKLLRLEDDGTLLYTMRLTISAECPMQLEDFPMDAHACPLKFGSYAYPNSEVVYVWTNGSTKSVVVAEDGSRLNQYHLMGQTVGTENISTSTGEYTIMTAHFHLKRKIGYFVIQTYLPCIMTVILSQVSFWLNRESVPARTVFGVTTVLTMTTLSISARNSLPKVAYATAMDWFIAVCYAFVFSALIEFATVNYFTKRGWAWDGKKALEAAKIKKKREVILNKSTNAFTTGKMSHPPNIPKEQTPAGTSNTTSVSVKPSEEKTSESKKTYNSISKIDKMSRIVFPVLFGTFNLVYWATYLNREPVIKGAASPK

[6] = target: GABA A receptor alpha-4/beta-3/gamma-2 (Homo sapiens, UniProt P18507+P28472+P48169); assay: Binding affinity towards gamma-aminobutyric-acid GABA-A receptor alpha-4-beta-3-gamma-2; type: protein-complex assay
Chain of GABA A receptor alpha-4/beta-3/gamma-2 (P48169 whole entry, one chain of several): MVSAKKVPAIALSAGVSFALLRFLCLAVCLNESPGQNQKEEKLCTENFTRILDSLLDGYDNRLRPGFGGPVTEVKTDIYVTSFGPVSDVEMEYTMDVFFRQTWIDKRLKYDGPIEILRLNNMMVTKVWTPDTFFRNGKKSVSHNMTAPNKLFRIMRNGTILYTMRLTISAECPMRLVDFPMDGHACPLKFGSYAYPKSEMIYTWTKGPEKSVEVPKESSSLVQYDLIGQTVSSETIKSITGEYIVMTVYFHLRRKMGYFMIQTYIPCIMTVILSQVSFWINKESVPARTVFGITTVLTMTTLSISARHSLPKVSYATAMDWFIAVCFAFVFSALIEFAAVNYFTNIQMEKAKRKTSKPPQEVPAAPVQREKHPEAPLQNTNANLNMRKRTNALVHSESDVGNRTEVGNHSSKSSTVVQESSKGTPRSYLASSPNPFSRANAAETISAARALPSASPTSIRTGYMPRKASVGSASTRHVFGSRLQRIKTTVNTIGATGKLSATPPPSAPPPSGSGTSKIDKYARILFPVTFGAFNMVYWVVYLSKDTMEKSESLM

[7] = target: T2, GABA-A receptor; alpha-1/beta-3/gamma-2 (Homo sapiens, UniProt P14867+P18507+P28472); assay: Displacement of [3H]-Ro- 15-1788 from human gamma-aminobutyric-acid GABA-A receptor alpha-1-beta-3-gamma-2 expressed in L(tk-) cells; type: cell-based
T2 sequence (P14867 whole entry): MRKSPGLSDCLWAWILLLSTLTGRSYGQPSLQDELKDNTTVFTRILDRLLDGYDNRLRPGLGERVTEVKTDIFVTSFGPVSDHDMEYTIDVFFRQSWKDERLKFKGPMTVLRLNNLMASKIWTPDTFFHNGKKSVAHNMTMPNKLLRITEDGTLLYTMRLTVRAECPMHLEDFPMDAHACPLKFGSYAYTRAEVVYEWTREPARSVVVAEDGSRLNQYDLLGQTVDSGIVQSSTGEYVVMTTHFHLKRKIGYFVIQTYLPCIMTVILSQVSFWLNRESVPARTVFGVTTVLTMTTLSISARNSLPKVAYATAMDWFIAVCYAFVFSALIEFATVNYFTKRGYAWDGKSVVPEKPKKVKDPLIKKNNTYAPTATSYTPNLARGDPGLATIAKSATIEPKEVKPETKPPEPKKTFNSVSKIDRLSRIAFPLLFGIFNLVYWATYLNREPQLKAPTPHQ
T2 sequence (P18507 whole entry): T1 sequence (P18507 whole entry)
T2 sequence (P28472 whole entry): T1 sequence (P28472 whole entry)

[8] = target: T3, GABA-A receptor; alpha-2/beta-3/gamma-2 (Homo sapiens, UniProt P18507+P28472+P47869); assay: Displacement of [3H]-Ro- 15-1788 from human gamma-aminobutyric-acid GABA-A receptor alpha-2-beta-3-gamma-2 expressed in L(tk-) cells; type: cell-based
T3 sequence (P18507 whole entry): T1 sequence (P18507 whole entry)
T3 sequence (P28472 whole entry): T1 sequence (P28472 whole entry)
T3 sequence (P47869 whole entry): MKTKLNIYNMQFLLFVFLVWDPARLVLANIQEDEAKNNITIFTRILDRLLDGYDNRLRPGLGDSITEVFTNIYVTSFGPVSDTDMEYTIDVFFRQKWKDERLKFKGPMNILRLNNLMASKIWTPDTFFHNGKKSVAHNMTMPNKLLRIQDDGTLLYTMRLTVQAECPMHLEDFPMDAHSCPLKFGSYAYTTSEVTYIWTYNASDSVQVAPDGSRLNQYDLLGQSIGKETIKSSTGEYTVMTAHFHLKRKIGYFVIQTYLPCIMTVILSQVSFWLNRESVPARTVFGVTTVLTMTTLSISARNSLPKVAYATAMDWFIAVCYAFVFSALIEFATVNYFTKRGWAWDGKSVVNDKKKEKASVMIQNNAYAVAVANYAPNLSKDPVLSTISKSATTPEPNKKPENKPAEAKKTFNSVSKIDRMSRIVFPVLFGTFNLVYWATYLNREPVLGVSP

[9] = target: GABA-A receptor; anion channel (Rattus norvegicus) (UniProt O09028+P15431+P18506+P18508+P19969+P20236+P23574+P23576+P28471+P28473+P30191+P62813+P63079+P63138+Q91ZM7+Q9ES14); assay: Concentration required to occupy 50% of gamma-aminobutyric-acid GABA-A receptor alpha subtype at 0.75 hr after dose; type: protein-complex assay
Procedure, shortened: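 Rats dosed orally in 0.5% Methocel vehicle; occupancy of the benzodiazepine binding site measured 0.75 h postdose by in vivo [3H]Ro 15-1788 binding. Dose giving 50% occupancy read from the dose–occupancy relationship.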

[10] = Oral bioavailability in rat; type: ADME, organism-based; conditions: in vivo
[11] = Oral bioavailability in dog; type: ADME, organism-based, Canis lupus familiaris; conditions: in vivo
[12] = target: T4, GABA-A receptor; alpha-3/beta-3/gamma-2 (Homo sapiens, UniProt P18507+P28472+P34903); assay: Displacement of [3H]-Ro- 15-1788 from human gamma-aminobutyric-acid GABA-A receptor alpha-3-beta-3-gamma-2 expressed in L(tk-) cells; type: cell-based
T4 sequence (P18507 whole entry): T1 sequence (P18507 whole entry)
T4 sequence (P28472 whole entry): T1 sequence (P28472 whole entry)
T4 sequence (P34903 whole entry): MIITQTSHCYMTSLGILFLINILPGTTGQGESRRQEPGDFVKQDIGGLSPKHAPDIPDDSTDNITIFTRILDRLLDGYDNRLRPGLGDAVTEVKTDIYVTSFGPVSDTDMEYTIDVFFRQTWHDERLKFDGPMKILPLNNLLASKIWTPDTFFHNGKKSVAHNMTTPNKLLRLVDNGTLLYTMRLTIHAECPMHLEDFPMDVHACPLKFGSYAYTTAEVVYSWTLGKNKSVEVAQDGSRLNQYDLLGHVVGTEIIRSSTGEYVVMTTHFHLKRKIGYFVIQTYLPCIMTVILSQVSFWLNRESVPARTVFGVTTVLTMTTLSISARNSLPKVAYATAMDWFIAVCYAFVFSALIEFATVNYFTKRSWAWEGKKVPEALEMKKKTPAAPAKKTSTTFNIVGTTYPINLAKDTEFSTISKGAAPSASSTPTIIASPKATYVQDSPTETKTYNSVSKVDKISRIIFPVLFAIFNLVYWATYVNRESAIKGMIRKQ

[13] = target: GABA-A receptor; alpha-6/beta-3/gamma-2 (Homo sapiens, UniProt P18507+P28472+Q16445); assay: Binding affinity towards gamma-aminobutyric-acid GABA-A receptor alpha-6-beta-3-gamma-2; type: protein-complex assay
Chain of GABA-A receptor; alpha-6/beta-3/gamma-2 (Q16445 whole entry, one chain of several): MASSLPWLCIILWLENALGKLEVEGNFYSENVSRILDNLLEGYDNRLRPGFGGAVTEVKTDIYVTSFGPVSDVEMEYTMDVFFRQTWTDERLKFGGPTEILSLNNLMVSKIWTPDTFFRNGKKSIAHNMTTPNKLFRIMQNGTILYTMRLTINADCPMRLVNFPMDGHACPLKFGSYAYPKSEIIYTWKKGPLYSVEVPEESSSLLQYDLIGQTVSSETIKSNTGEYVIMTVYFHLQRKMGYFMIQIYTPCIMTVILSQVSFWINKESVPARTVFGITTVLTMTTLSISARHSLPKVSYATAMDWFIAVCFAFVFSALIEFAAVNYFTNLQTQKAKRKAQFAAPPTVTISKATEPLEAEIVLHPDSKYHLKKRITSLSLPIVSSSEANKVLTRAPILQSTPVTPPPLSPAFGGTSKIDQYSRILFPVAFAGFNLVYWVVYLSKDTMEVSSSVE

Cc1cc(-c2nnc3c4ccccc4c(OCc4cn(C)nn4)nn23)no1
Efficacy [1]: -40%
Efficacy [2]: -7%
Efficacy [3]: 16%
Efficacy [4]: -15%

Cc1cc(-c2nncc3c(C(C)(C)C)c(OCc4ncnn4C)nn23)no1
Ki [5]: 1.4 nM
Ki [6]: 395 nM
Ki [7]: 0.83 nM
Efficacy [1]: -55%
Ki [8]: 0.85 nM
Efficacy [2]: -9%
Occupancy [9]: 0.35 mg/kg
Efficacy [3]: 6%
bioavailability [10]: 52%
bioavailability [11]: 8%
Ki [12]: 0.77 nM
Efficacy [4]: -16%
Ki [13]: > 4000 nM

CNC1=Nc2ccc(Cl)cc2C(c2ccccc2)=[N+]([O-])C1
Efficacy [2]: 113%
Efficacy [3]: 111%
Efficacy [4]: 100%

CCc1c(C(=O)OC)ncc2[nH]c3cc(OC)c(OC)cc3c12
Efficacy [1]: -57%
Efficacy [2]: -62%
Efficacy [3]: -53%
Efficacy [4]: -71%
